From ChEMBL document CHEMBL2062469, “1-(2-Mercaptobenzenesulfonyl)-3-hydroxyguanidines--novel potent antiproliferatives, synthesis and in vitro biological activity” (2012)

Key:
Type in all cases: functional
[1] = system: CCRF-CEM; experiment: Cytostatic activity against human CCRF-CEM cells
In short: (§1)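 NCI-60 human tumor cell line screen run by the US National Cancer Institute under the NIH Developmental Therapeutics Program protocol. A single-dose prescreen at 10 µM came first. Selected compounds then went into the 5-dose assay. Cytostatic activity is reported as GI50 (µM).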

[2] = system: K562; experiment: Cytostatic activity against human K562 cells; in short: as §1
[3] = system: MOLT-4; experiment: Cytostatic activity against human MOLT4 cells; in short: as §1
[4] = Cytostatic activity against human […] cells; in short: as §1
[5] = system: SR; experiment: Cytostatic activity against human SR cells
In short: (§2)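 Human tumour cell lines from the NCI-60 panel, tested at the US National Cancer Institute under the NIH Developmental Therapeutics Program protocol. A single-dose prescreen at 10 µM came first. Selected compounds then went to a 5-dose assay, which gave GI50 and TGI values in µM.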

[6] = system: EKVX; experiment: Cytostatic activity against human EKVX cells; in short: as §1
[7] = system: HOP-62; experiment: Cytostatic activity against human HOP62 cells; in short: as §1
[8] = system: HOP-92; experiment: Cytostatic activity against human HOP92 cells; in short: as §1
[9] = system: NCI-H226; experiment: Cytostatic activity against human NCI-H226 cells; in short: as §1
[10] = system: NCI-H23; experiment: Cytostatic activity against human NCI-H23 cells; in short: as §1
[11] = system: NCI-H322M; experiment: Cytostatic activity against human NCI-H322M cells; in short: as §1
[12] = system: NCI-H460; experiment: Cytostatic activity against human NCI-H460 cells; in short: as §1
[13] = system: NCI-H522; experiment: Cytostatic activity against human NCI-H522 cells; in short: as §1
[14] = system: COLO 205; experiment: Cytostatic activity against human COLO205 cells; in short: as §1
[15] = system: HCC 2998; experiment: Cytostatic activity against human HCC2998 cells; in short: as §1
[16] = system: HCT-116; experiment: Cytostatic activity against human HCT116 cells; in short: as §1
[17] = system: HCT-15; experiment: Cytostatic activity against human HCT15 cells; in short: as §1
[18] = system: HT-29; experiment: Cytostatic activity against human HT-29 cells; in short: as §1
[19] = system: KM12; experiment: Cytostatic activity against human KM12 cells; in short: as §1
[20] = system: SW-620; experiment: Cytostatic activity against human SW620 cells; in short: as §2
[21] = system: SF-268; experiment: Cytostatic activity against human SF268 cells; in short: as §1
[22] = system: SF-295; experiment: Cytostatic activity against human SF295 cells; in short: as §1
[23] = system: SF-539; experiment: Cytostatic activity against human SF539 cells; in short: as §1
[24] = system: SNB-19; experiment: Cytostatic activity against human SNB19 cells; in short: as §1
[25] = system: SNB-75; experiment: Cytostatic activity against human SNB75 cells; in short: as §2
[26] = system: U-251; experiment: Cytostatic activity against human U251 cells; in short: as §2
[27] = system: LOX IMVI; experiment: Cytostatic activity against human LOXIMVI cells; in short: as §1
[28] = system: Malme-3M; experiment: Cytostatic activity against human MALME-3M cells; in short: as §1
[29] = system: M14; experiment: Cytostatic activity against human M14 cells; in short: as §1
[30] = system: MDA-MB-435; experiment: Cytostatic activity against human MDA-MB-435 cells; in short: as §1
[31] = system: SK-MEL-2; experiment: Cytostatic activity against human SK-MEL-2 cells; in short: as §1
[32] = system: SK-MEL-28; experiment: Cytostatic activity against human SK-MEL-28 cells; in short: as §1
[33] = system: SK-MEL-5; experiment: Cytostatic activity against human SK-MEL-5 cells; in short: as §1
[34] = system: UACC-257; experiment: Cytostatic activity against human UACC257 cells; in short: as §2
[35] = system: UACC-62; experiment: Cytostatic activity against human UACC62 cells; in short: as §2
[36] = system: IGROV-1; experiment: Cytostatic activity against human IGROV1 cells; in short: as §1
[37] = system: OVCAR-3; experiment: Cytostatic activity against human OVCAR3 cells; in short: as §1
[38] = system: OVCAR-4; experiment: Cytostatic activity against human OVCAR4 cells; in short: as §1
[39] = system: OVCAR-5; experiment: Cytostatic activity against human OVCAR5 cells; in short: as §1
[40] = system: OVCAR-8; experiment: Cytostatic activity against human OVCAR8 cells; in short: as §1
[41] = system: NCI/ADR-RES; experiment: Cytostatic activity against human NCI-ADR-RES cells; in short: as §1
[42] = system: SK-OV-3; experiment: Cytostatic activity against human SKOV3 cells; in short: as §1
[43] = system: 786-0; experiment: Cytostatic activity against human 786-0 cells; in short: as §1
[44] = system: A498; experiment: Cytostatic activity against human A498 cells; in short: as §1
[45] = system: ACHN; experiment: Cytostatic activity against human ACHN cells; in short: as §1
[46] = system: CAKI-1; experiment: Cytostatic activity against human Caki1 cells; in short: as §1
[47] = system: RXF 393; experiment: Cytostatic activity against human RXF393 cells; in short: as §1
[48] = system: SN12C; experiment: Cytostatic activity against human SN12C cells; in short: as §1
[49] = system: UO-31; experiment: Cytostatic activity against human UO31 cells; in short: as §2
[50] = system: PC-3; experiment: Cytostatic activity against human PC3 cells; in short: as §1
[51] = system: DU-145; experiment: Cytostatic activity against human DU145 cells; in short: as §1
[52] = system: MCF7; experiment: Cytostatic activity against human MCF7 cells; in short: as §1
[53] = system: MDA-MB-231; experiment: Cytostatic activity against human MDA-MB-231/ATCC cells; in short: as §1
[54] = system: Hs-578T; experiment: Cytostatic activity against human Hs 578T cells; in short: as §1
[55] = system: BT-549; experiment: Cytostatic activity against human BT549 cells; in short: as §1
[56] = system: T47D; experiment: Cytostatic activity against human T47D cells; in short: as §2
[57] = system: MDA-MB-468; experiment: Cytostatic activity against human MDA-MB-468 cells; in short: as §1

In the case of `N=C(NO)NS(=O)(=O)c1cc(-c2nnc(-c3ccccc3)s2)c(Cl)cc1SCc1ccc2c(c1)OCO2`, the GI50 [1] was 1.04 µM, the TGI [1] was 3.66 µM and the GI50 [2] was 1.53 µM. The TGI [2] was 3.94 µM, the GI50 [3] was 1.14 µM and the TGI [3] was 3.08 µM. It also gave a GI50 [4] of 1.76 µM, a TGI [4] of 4.52 µM and a GI50 [5] of 0.88 µM. For the same compound, the TGI [5] was 4.1 µM, the GI50 [6] was 1.65 µM and the TGI [6] was 2.99 µM. For the same compound, the GI50 [7] was 1.93 µM, the TGI [7] was 3.71 µM and the GI50 [8] was 1.82 µM. It also gave a TGI [8] of 5.1 µM, a GI50 [9] of 2.01 µM and a TGI [9] of 4.02 µM. For the same compound, the GI50 [10] was 1.77 µM, the TGI [10] was 3.85 µM and the GI50 [11] was 1.58 µM. For the same compound, the TGI [11] was 4.28 µM, the GI50 [12] was 1.79 µM and the TGI [12] was 3.56 µM. For the same compound, the GI50 [13] was 0.24 µM, the TGI [13] was 0.8 µM and the GI50 [14] was 1.75 µM. It also gave a TGI [14] of 3.28 µM, a GI50 [15] of 1.85 µM and a TGI [15] of 3.59 µM. The GI50 [16] was 1.52 µM, the TGI [16] was 3.31 µM and the GI50 [17] was 2.02 µM. The TGI [17] was 4.34 µM, the GI50 [18] was 1.85 µM and the TGI [18] was 3.43 µM. The GI50 [19] was 1.64 µM, the TGI [19] was 3.03 µM and the GI50 [20] was 1.46 µM. The TGI [20] was 2.86 µM, the GI50 [21] was 1.61 µM and the TGI [21] was 3.32 µM. It also gave a GI50 [22] of 1.63 µM, a TGI [22] of 3.55 µM and a GI50 [23] of 2.15 µM. The TGI [23] was 4.1 µM, the GI50 [24] was 1.77 µM and the TGI [24] was 3.83 µM. It also gave a GI50 [25] of 1.07 µM, a TGI [25] of 2.34 µM and a GI50 [26] of 1.4 µM. It also gave a TGI [26] of 2.85 µM, a GI50 [27] of 1.73 µM and a GI50 [28] of 1.71 µM. For the same compound, the TGI [28] was 3.6 µM, the GI50 [29] was 1.74 µM and the TGI [29] was 3.47 µM. For the same compound, the GI50 [30] was 1.38 µM, the TGI [30] was 2.77 µM and the GI50 [31] was 2.01 µM. It also gave a TGI [31] of 3.75 µM, a GI50 [32] of 1.68 µM and a TGI [32] of 3.5 µM. It also gave a GI50 [33] of 1.52 µM, a TGI [33] of 2.84 µM and a GI50 [34] of 1.67 µM. The TGI [34] was 3.23 µM, the GI50 [35] was 1.7 µM and the TGI [35] was 3.53 µM. The GI50 [36] was 1.68 µM, the TGI [36] was 3.95 µM and the GI50 [37] was 1.7 µM. For the same compound, the TGI [37] was 3.08 µM, the GI50 [38] was 1.71 µM and the TGI [38] was 4.98 µM. For the same compound, the GI50 [39] was 2.06 µM, the TGI [39] was 4.36 µM and the GI50 [40] was 1.77 µM. The TGI [40] was 3.74 µM, the GI50 [41] was 3.68 µM and the GI50 [42] was 1.81 µM. For the same compound, the TGI [42] was 3.34 µM, the GI50 [43] was 2.27 µM and the GI50 [44] was 1.98 µM. For the same compound, the TGI [44] was 5.52 µM, the GI50 [45] was 1.7 µM and the TGI [45] was 3.15 µM. For the same compound, the GI50 [46] was 2.03 µM, the TGI [46] was 4.42 µM and the GI50 [47] was 1.68 µM. The TGI [47] was 3.53 µM, the GI50 [48] was 1.62 µM and the TGI [48] was 3.45 µM. It also gave a GI50 [49] of 1.28 µM, a TGI [49] of 3.54 µM and a GI50 [50] of 1.85 µM. The TGI [50] was 4.13 µM, the GI50 [51] was 1.67 µM and the TGI [51] was 3.11 µM. It also gave a GI50 [52] of 1.36 µM, a TGI [52] of 3.01 µM and a GI50 [53] of 1.68 µM. It also gave a TGI [53] of 3.37 µM, a GI50 [54] of 2.41 µM and a TGI [54] of 6.61 µM. For the same compound, the GI50 [55] was 1.96 µM, the TGI [55] was 4 µM and the GI50 [56] was 1.69 µM. It also gave a TGI [56] of 4.15 µM, a GI50 [57] of 1.53 µM and a TGI [57] of 2.93 µM.
